According to ChEMBL document CHEMBL3102705, “Design, synthesis and investigation on the structure-activity relationships of N-substituted 2-aminothiazole derivatives as antitubercular agents” (Eur J Med Chem, 2014):
Values after ≈ are worked out from the molar mass of the structure shown.

Tests used:
[1] = tested on: Mycobacterium tuberculosis; assay: Antitubercular activity against Mycobacterium tuberculosis H37Rv ATCC 27294 assessed as growth inhibition after 16 to 24 hrs by microplate-Alamar Blue assay; type: functional
Procedure, shortened: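 MIC against M. tuberculosis H37Rv (ATCC 27294), actively replicating, by microplate Alamar Blue assay.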

Vero = assay: Cytotoxicity against African green monkey Vero cells assessed as cell viability after 72 hrs by MTS assay; type: cell-based; details: Chlorocebus sabaeus
Procedure, shortened: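 Value reported as an IC50 against Vero cells.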

[2] = tested on: Mycobacterium tuberculosis; assay: Ratio of MIC for Mycobacterium tuberculosis H37Rv ATCC 27294 expressing Vibrio harveyii luciferase gene with acetamidase promoter by low-oxygen recovery assay to MIC for Mycobacterium tuberculosis H37Rv ATCC 27294 by microplate-Alamar Blue assay; type: functional
[3] = tested on: Mycobacterium tuberculosis; assay: Antitubercular activity against recombinant Mycobacterium tuberculosis H37Rv ATCC 27294 expressing Vibrio harveyii luciferase gene with acetamidase promoter assessed as reduction of metabolic recovery after 10 days by low-oxygen recovery assay; type: functional; details: H37Rv ATCC 27294, 240 h
Procedure, shortened: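 Low oxygen recovery assay on H37Rv (ATCC 27294), used as an in vitro model of nonreplicating persistent M. tuberculosis. Each MIC is a single measurement.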

[4] = Selectivity index, ratio of IC50 for African green monkey Vero cells to MIC for Mycobacterium tuberculosis H37Rv ATCC 27294; type: toxicity, cell-based; details: read-out: Selectivity Index
Procedure, shortened: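 Selectivity index calculated as the Vero cell cytotoxicity IC50 divided by the MABA MIC against H37Rv. Cytotoxicity was measured on Vero cells.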

## Cc1ccc(Nc2nc(C)cs2)cc1
[1]
  MIC: > 128 µM

## COc1ccc(-c2csc(Nc3ccc(C)cc3)n2)cc1
Vero
  IC50: > 128 µM
[1]
  MIC: 13 µM (≈ 3.85 µg/mL)
[2]
  Ratio: 2
[3]
  MIC: 31.8 µM

## Clc1cc(Cl)cc(Nc2nc(-c3ccccc3)c(Cc3ccccc3)s2)c1
Vero
  IC50: 82.7 µM
[1]
  MIC: 20 µM (≈ 8.23 µg/mL)

## Fc1ccc(C(F)(F)F)cc1-c1csc(N(Cc2ccccc2)c2cc(Cl)cc(Cl)c2)n1
[1]
  MIC: > 128 µM

## Clc1cc(Cl)cc(Nc2nc3c(s2)Cc2ccccc2-3)c1
[1]
  MIC: > 128 µM

## Fc1ccc(Nc2nc3c(s2)Cc2ccccc2-3)cc1
[1]
  MIC: > 128 µM

## Clc1cc(Cl)cc(Nc2nc3c(s2)-c2ccccc2C3)c1
[1]
  MIC: > 128 µM

## Clc1cc(Cl)cc(Nc2nc3c(s2)CCc2ccccc2-3)c1
[1]
  MIC: 43.3 µM (≈ 15 µg/mL)

## Fc1ccc(C(F)(F)F)cc1-c1csc(NC2CCCCC2)n1
[1]
  MIC: 30.3 µM (≈ 10.4 µg/mL)

## Cc1ccc(Nc2ncc(-c3ccccc3)s2)cc1
[1]
  MIC: > 128 µM

## CN(C)c1nc(-c2cc(C(F)(F)F)ccc2F)cs1
[1]
  MIC: > 128 µM

## Fc1ccc(C(F)(F)F)cc1-c1csc(N2CCCCC2)n1
[1]
  MIC: 56.5 µM (≈ 18.7 µg/mL)

## CC(=O)N1CCN(c2nc(-c3cc(C(F)(F)F)ccc3F)cs2)CC1
[1]
  MIC: 118 µM (≈ 44 µg/mL)

## Cc1ccc2c(ccn2-c2nc(-c3cc(C(F)(F)F)ccc3F)cs2)c1
[1]
  MIC: > 128 µM

## Cc1ccc(C(=O)Nc2nc(-c3cc(C(F)(F)F)ccc3F)cs2)cc1
[1]
  MIC: > 128 µM

## Cc1ccc(CNc2nc(-c3cc(C(F)(F)F)ccc3F)cs2)cc1
[1]
  MIC: > 128 µM

## Fc1ccc(C(F)(F)F)cc1-c1csc(Nc2ccncc2)n1
[1]
  MIC: > 128 µM

## Cc1ccc(Nc2nc(-c3cc(C(F)(F)F)ccc3F)cs2)cc1
Vero
  IC50: 92.4 µM
[4]
  selectivity ratio: 3.4
[1]
  MIC: 27.5 µM (≈ 9.69 µg/mL)

## Cc1ccc(N(C)c2nc(-c3cc(C(F)(F)F)ccc3F)cs2)cc1
Vero
  IC50: > 128 µM
[1]
  MIC: 31.7 µM (≈ 11.6 µg/mL)

## Cc1cccc(Nc2nc(-c3cc(C(F)(F)F)ccc3F)cs2)c1
[1]
  MIC: 29.8 µM (≈ 10.5 µg/mL)

## Cc1ccccc1Nc1nc(-c2cc(C(F)(F)F)ccc2F)cs1
[1]
  MIC: 35.1 µM (≈ 12.4 µg/mL)

## Fc1ccc(C(F)(F)F)cc1-c1csc(Nc2ccc(Cl)cc2)n1
Vero
  IC50: 46.6 µM
[4]
  selectivity ratio: 2.4
[1]
  MIC: 19.2 µM (≈ 7.16 µg/mL)
[2]
  Ratio: 2
[3]
  MIC: 31.5 µM

## Fc1ccc(C(F)(F)F)cc1-c1csc(Nc2cccc(Cl)c2)n1
[1]
  MIC: 30.1 µM (≈ 11.2 µg/mL)

## Fc1ccc(C(F)(F)F)cc1-c1csc(Nc2ccccc2Cl)n1
[1]
  MIC: > 128 µM

## Fc1ccc(C(F)(F)F)cc1-c1csc(Nc2ccc(Cl)cc2Cl)n1
[1]
  MIC: > 128 µM

## Fc1ccc(C(F)(F)F)cc1-c1csc(Nc2cc(Cl)cc(Cl)c2)n1
Vero
  IC50: 50 µM
[4]
  selectivity ratio: 3.3
[1]
  MIC: 15 µM (≈ 6.11 µg/mL)
[3]
  MIC: 15.2 µM

## Cc1cc(C)cc(Nc2nc(-c3cc(C(F)(F)F)ccc3F)cs2)c1
[1]
  MIC: 30.1 µM (≈ 11 µg/mL)

## Cc1ccc(Nc2nc(-c3cc(C(F)(F)F)ccc3F)cs2)c(Cl)c1
[1]
  MIC: > 128 µM

## Fc1ccc(Nc2nc(-c3cc(C(F)(F)F)ccc3F)cs2)cc1
[1]
  MIC: 59.5 µM (≈ 21.2 µg/mL)

## Cc1ccc(Nc2nc(-c3cc(C(F)(F)F)ccc3F)cs2)c(C)c1
[1]
  MIC: 30.8 µM (≈ 11.3 µg/mL)

## CCN(c1cc(Cl)cc(Cl)c1)c1nc(-c2cc(C(F)(F)F)ccc2F)cs1
[1]
  MIC: > 128 µM

## COc1ccc(-c2csc(Nc3cc(Cl)cc(Cl)c3)n2)cc1
[1]
  MIC: 15.6 µM (≈ 5.48 µg/mL)

## Cc1ccc(Nc2nc(-c3ccc(C(F)(F)F)cc3)cs2)cc1
[1]
  MIC: > 128 µM

## Cc1ccc(Nc2nc(-c3ccc(Cl)cc3)cs2)cc1
[1]
  MIC: > 128 µM

## Cc1ccc(Nc2nc(-c3ccccc3Cl)cs2)cc1
[1]
  MIC: > 128 µM

## Cc1ccc(Nc2nc(-c3ccc(C)cc3)cs2)cc1
[1]
  MIC: > 128 µM

## Cc1ccc(Nc2nc(-c3ccccc3)cs2)cc1
[1]
  MIC: 63.8 µM (≈ 17 µg/mL)

## Cc1ccc(Nc2nc(-c3ccc(O)cc3)cs2)cc1
[1]
  MIC: > 128 µM

## Clc1cc(Cl)cc(Nc2nc(-c3ccccc3)cs2)c1
[1]
  MIC: 28.6 µM (≈ 9.19 µg/mL)

## Cc1sc(Nc2cc(Cl)cc(Cl)c2)nc1-c1ccccc1
[1]
  MIC: 28.9 µM (≈ 9.69 µg/mL)

## Clc1cc(Cl)cc(Nc2nc(-c3ccccc3)c(-c3ccccc3)s2)c1
[1]
  MIC: > 128 µM

## NNC(=O)c1ccncc1 [ISONIAZID]
[1]
  MIC: 0.4 µM (≈ 0.0549 µg/mL)

## O=[N+]([O-])c1cn2c(n1)OC[C@@H](OCc1ccc(OC(F)(F)F)cc1)C2 [PRETOMANID]
[1]
  MIC: 0.8 µM (≈ 0.287 µg/mL)

## CO[C@H]1/C=C/O[C@@]2(C)Oc3c(C)c(O)c4c(O)c(c(/C=N/N5CCN(C)CC5)c(O)c4c3C2=O)NC(=O)/C(C)=C\C=C\[C@H](C)[C@H](O)[C@@H](C)[C@@H](O)[C@@H](C)[C@H](OC(C)=O)[C@@H]1C [RIFAMPIN]
[1]
  MIC: 0.1 µM (≈ 0.0823 µg/mL)

## CN[C@@H]1[C@H](O[C@H]2[C@H](O[C@H]3[C@H](O)[C@@H](O)[C@H](N=C(N)N)[C@@H](O)[C@@H]3N=C(N)N)O[C@@H](C)[C@]2(O)C=O)O[C@@H](CO)[C@H](O)[C@H]1O [STREPTOMYCIN]
[1]
  MIC: 0.3 µM (≈ 0.174 µg/mL)
